Laboratory results: ChEMBL document CHEMBL4033799, “Stable and Long-Lasting, Novel Bicyclic Peptide Plasma Kallikrein Inhibitors for the Treatment of Diabetic Macular Edema” (J Med Chem, 2018)

Tests used:
Plasma = assay: Anti-coagulating activity in human plasma assessed as increase in coagulation time at 14 uM by aPTT assay relative to control; assay type: functional
Coagulation factor XI = Coagulation factor XI (Homo sapiens, UniProt P03951); assay: Inhibition of factor 11a (unknown origin)
Rattus norvegicus [1] = assay: Antiinflammatory activity in Sprague-Dawley rat assessed as inhibition carrageenan-induced paw edema at 5 mg/kg, ip pretreated for 30 mins followed by carrageenan challenge measured up to 8 hrs post carrageenan challenge; assay type: functional
Rattus norvegicus [2] = assay: Antiinflammatory activity in Sprague-Dawley rat assessed as inhibition carrageenan-induced paw edema at 5 mg/kg, ip pretreated for 15 mins followed by carrageenan challenge measured at 2 hrs post carrageenan challenge; conditions: read-out: INH
Rattus norvegicus [3] = assay: Antiinflammatory activity in Sprague-Dawley rat assessed as inhibition carrageenan-induced paw edema at 5 mg/kg, ip pretreated for 15 mins followed by carrageenan challenge measured at 1 hr post carrageenan challenge; conditions: read-out: INH
Rattus norvegicus [4] = assay: Antiinflammatory activity in Sprague-Dawley rat assessed as inhibition carrageenan-induced paw edema at 5 mg/kg, ip pretreated for 15 mins followed by carrageenan challenge measured at 4 hrs post carrageenan challenge; assay type: functional
Outline: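 Male Sprague-Dawley rats got an IP pretreatment 15 min before a subplantar carrageenan injection. Paw volume was recorded at 1, 2, 4 and 6 h after carrageenan. Percent inhibition of paw edema was calculated against a vehicle-treated group.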

Rattus norvegicus [5] = assay: Antiinflammatory activity in Sprague-Dawley rat assessed as inhibition carrageenan-induced paw edema at 5 mg/kg, ip pretreated for 15 mins followed by carrageenan challenge measured at 6 hrs post carrageenan challenge; assay type: functional
Outline: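 Male Sprague-Dawley rats received peptide IP (30, 10 or 3 mg/kg), or indomethacin IP at 5 mg/kg, 15 min before subplantar carrageenan. Paw volume was followed over time against a vehicle group.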

Chain of Coagulation factor XI (P03951 19-387 limits assumed): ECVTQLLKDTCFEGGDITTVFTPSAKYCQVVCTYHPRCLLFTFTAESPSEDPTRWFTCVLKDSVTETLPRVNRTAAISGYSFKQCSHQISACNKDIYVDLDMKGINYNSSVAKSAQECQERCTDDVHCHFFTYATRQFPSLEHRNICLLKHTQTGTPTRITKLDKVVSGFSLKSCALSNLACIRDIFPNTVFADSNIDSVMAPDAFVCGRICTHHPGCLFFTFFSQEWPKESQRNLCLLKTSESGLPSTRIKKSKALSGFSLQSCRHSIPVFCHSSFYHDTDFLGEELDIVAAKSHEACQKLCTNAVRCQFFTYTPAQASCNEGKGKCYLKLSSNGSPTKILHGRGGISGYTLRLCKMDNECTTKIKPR
Chain of Coagulation factor XI (P03951 388-625 limits assumed): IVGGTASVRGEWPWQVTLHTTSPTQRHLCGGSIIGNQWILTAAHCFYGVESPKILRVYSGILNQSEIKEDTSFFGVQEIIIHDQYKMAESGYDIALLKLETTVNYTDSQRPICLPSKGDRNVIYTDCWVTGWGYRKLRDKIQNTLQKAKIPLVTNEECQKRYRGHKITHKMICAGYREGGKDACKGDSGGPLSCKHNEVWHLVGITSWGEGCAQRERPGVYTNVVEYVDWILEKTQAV

Row | SMILES | fold change (FC) (Plasma) | Ki (Coagulation factor XI) | inhibition in vivo at 5 mg/kg (Rattus norvegicus [1]) | inhibition in vivo at 5 mg/kg (Rattus norvegicus [2]) | inhibition in vivo at 5 mg/kg (Rattus norvegicus [3]) | inhibition in vivo at 5 mg/kg (Rattus norvegicus [4]) | inhibition in vivo at 5 mg/kg (Rattus norvegicus [5])
1 | Cc1cc(Oc2nc(Oc3cccc(C(=N)N)c3)c(F)c(NC(C)CCc3ccccc3)c2F)c(C(=O)O)cc1N(C)C (configuration not stated) | 2 | 1000 nM | – | – | – | – | –
2 | COc1ccc2c(c1)c(CC(=O)O)c(C)n2C(=O)c1ccc(Cl)cc1 [INDOMETHACIN] | – | – | 47.2% | 56% | 79% | 54% | 48%
